In series [1] the target is human OGG1 (Homo sapiens, UniProt O15527). The class given is biochemical. The note with it: for inhibition of excision of 8-OH-Gua by OGG1 / inhibition of excision of FapyAde by OGG1: inhibitor 10 μmol/L, genomic DNA, GC-MS/MS; for inhibition at 10 µM: read-out: inhibition of excision of FapyGua by OGG1. Put shortly: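 Test compound was dissolved in DMSO and added to the reaction mixture of human OGG1 with genomic DNA carrying multiple oxidatively-induced lesions. It was screened at 10 μmol/L, then tested from 0.05 to 10 μmol/L. Excised 8-OH-Gua, FapyGua and FapyAde were quantified by isotope-dilution GC-MS/MS. Controls were no enzyme, no inhibitor, and DMSO alone. Standard deviations were given; significance was set at p < 0.05.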

Series [2] deals with OGG1. The note with it: read-out: IC50 OGG1, cited from earlier work.
Series [3] relates to HEK293T and HeLa cells. As to conditions: cited from earlier work.
Series [4] has as its system HeLa cells. The note with it: LC-MS/MS with isotope-dilution; cited from earlier work.
Series [5] deals with Pseudomonas aeruginosa. The note with it: mice infected with Pseudomonas aeruginosa; cited from earlier work.
The subject of series [6] is other BER enzymes / other DNA glycosylases. The note with it: cited from earlier work.
For series [7], the system named is MTH1. The note with it: read-out: IC50 MTH1; dual inhibitor; cited from earlier work.
Setting [8] is: highest concentration of 100 μmol/L.

Molecules are shown by their SMILES. “Also recorded” adds a separate entry of the source. Read-outs that look alike come from different tables or passages of the source.

Here are results for two compounds from article PMC9199349 (ACS chemical biology, 2020).

Chain of human OGG1 (O15527 whole entry): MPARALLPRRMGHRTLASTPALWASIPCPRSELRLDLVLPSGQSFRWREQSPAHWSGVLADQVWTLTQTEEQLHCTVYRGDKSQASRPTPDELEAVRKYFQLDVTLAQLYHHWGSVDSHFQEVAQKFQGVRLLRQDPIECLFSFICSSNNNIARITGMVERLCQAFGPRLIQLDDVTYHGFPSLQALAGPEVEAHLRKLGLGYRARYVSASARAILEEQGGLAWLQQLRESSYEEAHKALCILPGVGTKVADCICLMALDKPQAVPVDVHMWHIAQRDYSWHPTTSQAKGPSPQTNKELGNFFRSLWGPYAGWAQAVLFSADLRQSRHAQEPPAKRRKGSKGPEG

The term inhibition denotes the drop in the measured response relative to a control, in per cent. As a reminder, the IC50 is the concentration needed to halve the response being measured. Turning to `NC(=O)c1cccc(-c2ccc(S(=O)(=O)Nc3ccc4c(c3)N(C(=O)C3CC3)CCC4)cc2)c1` [SU0268, 4’-(N-(1-(cyclopropanecarbonyl)-1,2,3,4-tetrahydroquinolin-7-yl)sulfamoyl)-[1,1’-biphenyl]-3-carboxamide], in series [1], the “inhibition of excision of 8-OH-Gua by OGG1” value is recorded as “strongly inhibited”, the “inhibition of excision of FapyAde by OGG1” value is recorded as “quite significant” and the inhibition at 10 µM was ~60%. In addition, in series [2] (fluorogenic assay of 8-OH-Gua excision), the IC50 was 59 nM. For the same compound, the toxicity entry in series [3] (concentrations up to 10 μmol/L) is “little or no toxicity”. Also, the toxicity entry in series [3] (setting [8]) is “moderate toxicity”. Also, in series [4], the “level of 8-OH-Gua in DNA” value was “increase the level of 8-OH-Gua in DNA”. In addition, the “inflammation and mortality / survival” value in series [5] was “reduced both inflammation and proinflammatory cytokines, and improved animal survival; also recorded: efficacy in reducing inflammation and mortality”. Moreover, the “selectivity for OGG1 over other BER enzymes” value in series [6] is listed as “selective for inhibiting OGG1 over other BER enzymes”.

For `Cc1cnc(N)nc1OCCNC(=O)c1cccc(-c2ccc(S(=O)(=O)Nc3ccc4c(c3)N(C(=O)C3CC3)CCC4)cc2)c1` [SU0383, N-(2-((2-Amino-5-methylpyrimidin-4-yl)oxy)ethyl)-4’-(N-(1-(cyclopropanecarbonyl)-1,2,3,4-tetrahydroquinolin-7-yl)sulfamoyl)-[1,1’-biphenyl]-3-carboxamide], in series [1], the “inhibition of excision of 8-OH-Gua by OGG1” value is given as “significant inhibition”, the “inhibition of excision of FapyAde by OGG1” value was “quite significant” and the inhibition at 10 µM was ~30%. In series [2] (dual inhibitor), the IC50 was 490 nM. Also, in series [7], the half-inhibitory concentration (IC50) is 34 nM. Moreover, the toxicity result in series [3] (concentrations up to 10 μmol/L) is “little or no toxicity”. The toxicity result in series [3] (setting [8]) is recorded as “moderate toxicity”.
